Active and inactive are the calls of the source. No cut-off for these calls is given here.
Tests used:
[1] = Displacement of [125I]IMPY from aggregated amyloid beta (1-42) by gamma counting
[2] = test system: Brain; assay: Biodistribution in ddY mouse brain at 0.2 to 0.4 uCi, iv after 30 mins post-injection by gamma counting; format: ADME, organism-based; details: in vivo, 0.5 h
Summary of the method: (§1)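 Normal ddY mice (5-week-old, 22-25 g) received 0.2–0.4 μCi of the 125I-labelled agent by tail-vein injection in 100 μL saline containing 10 μL ethanol. Animals were killed at 2, 10, 30 or 60 min, and organs were removed, weighed and gamma counted. Values are % injected dose per gram, mean (SD) of 4-6 animals.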

[3] = test system: Pancreas; assay: Biodistribution in ddY mouse pancreas at 0.2 to 0.4 uCi, iv after 10 mins post-injection by gamma counting; format: ADME, organism-based; details: in vivo; summary of the method: as §1
[4] = test system: Spleen; assay: Biodistribution in ddY mouse spleen at 0.2 to 0.4 uCi, iv after 2 mins post-injection by gamma counting; format: ADME, organism-based; details: in vivo; summary of the method: as §1
[5] = test system: Stomach; assay: Biodistribution in ddY mouse stomach assessed per organ at 0.2 to 0.4 uCi, iv after 2 mins post-injection by gamma counting; format: ADME, organism-based; details: in vivo
Summary of the method: (§2)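 Normal ddY mice (5-week-old, 22-25 g) were injected by tail vein with 0.2–0.4 μCi of 125I ligand in saline (100 μL) containing 10 μL ethanol. At 2, 10, 30 or 60 min the stomach was removed and gamma counted. Values are % injected dose per organ, mean (SD) of 4-6 animals.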

[6] = test system: Pancreas; assay: Biodistribution in ddY mouse pancreas at 0.2 to 0.4 uCi, iv after 30 mins post-injection by gamma counting; format: ADME, organism-based; details: in vivo, 0.5 h; summary of the method: as §1
[7] = test system: Brain; assay: Biodistribution in ddY mouse brain at 0.2 to 0.4 uCi, iv after 10 mins post-injection by gamma counting; format: ADME, organism-based; details: in vivo; summary of the method: as §1
[8] = test system: Liver; assay: Biodistribution in ddY mouse liver at 0.2 to 0.4 uCi, iv after 2 mins post-injection by gamma counting; format: ADME, organism-based; details: in vivo; summary of the method: as §1
[9] = test system: Kidney; assay: Biodistribution in ddY mouse kidney at 0.2 to 0.4 uCi, iv after 30 mins post-injection by gamma counting; format: ADME, organism-based; details: in vivo, 0.5 h; summary of the method: as §1
[10] = test system: Heart; assay: Biodistribution in ddY mouse heart at 0.2 to 0.4 uCi, iv after 2 mins post-injection by gamma counting; format: ADME, organism-based; details: in vivo; summary of the method: as §1
[11] = test system: Brain; assay: Biodistribution in ddY mouse brain at 0.2 to 0.4 uCi, iv after 2 mins post-injection by gamma counting; format: ADME, organism-based; details: in vivo; summary of the method: as §1
[12] = test system: Kidney; assay: Biodistribution in ddY mouse kidney at 0.2 to 0.4 uCi, iv after 60 mins post-injection by gamma counting; format: ADME, organism-based; details: in vivo, 1 h; summary of the method: as §1
[13] = test system: Blood; assay: Biodistribution in ddY mouse blood at 0.2 to 0.4 uCi, iv after 10 mins post-injection by gamma counting; format: ADME, organism-based; details: in vivo; summary of the method: as §1
[14] = test system: Liver; assay: Biodistribution in ddY mouse liver at 0.2 to 0.4 uCi, iv after 60 mins post-injection by gamma counting; format: ADME, organism-based; details: in vivo, 1 h; summary of the method: as §1
[15] = test system: Intestine; assay: Biodistribution in ddY mouse intestine at 0.2 to 0.4 uCi, iv after 60 mins post-injection by gamma counting; format: ADME, organism-based; details: in vivo, 1 h; summary of the method: as §1
[16] = test system: Heart; assay: Biodistribution in ddY mouse heart at 0.2 to 0.4 uCi, iv after 10 mins post-injection by gamma counting; format: ADME, organism-based; details: in vivo; summary of the method: as §1
[17] = test system: Spleen; assay: Biodistribution in ddY mouse spleen at 0.2 to 0.4 uCi, iv after 30 mins post-injection by gamma counting; format: ADME, organism-based; details: in vivo, 0.5 h; summary of the method: as §1
[18] = test system: Brain; assay: Biodistribution in ddY mouse brain at 0.2 to 0.4 uCi, iv after 60 mins post-injection by gamma counting; format: ADME, organism-based; details: in vivo, 1 h; summary of the method: as §1
[19] = test system: Intestine; assay: Biodistribution in ddY mouse intestine at 0.2 to 0.4 uCi, iv after 30 mins post-injection by gamma counting; format: ADME, organism-based; details: in vivo, 0.5 h; summary of the method: as §1
[20] = test system: Heart; assay: Biodistribution in ddY mouse heart at 0.2 to 0.4 uCi, iv after 30 mins post-injection by gamma counting; format: ADME, organism-based; details: in vivo, 0.5 h; summary of the method: as §1
[21] = test system: Stomach; assay: Biodistribution in ddY mouse stomach assessed per organ at 0.2 to 0.4 uCi, iv after 30 mins post-injection by gamma counting; format: ADME, organism-based; details: in vivo, 0.5 h; summary of the method: as §2
[22] = test system: Intestine; assay: Biodistribution in ddY mouse intestine at 0.2 to 0.4 uCi, iv after 2 mins post-injection by gamma counting; format: ADME, organism-based; details: in vivo; summary of the method: as §1
[23] = test system: Spleen; assay: Biodistribution in ddY mouse spleen at 0.2 to 0.4 uCi, iv after 10 mins post-injection by gamma counting; format: ADME, organism-based; details: in vivo; summary of the method: as §1
[24] = test system: Pancreas; assay: Biodistribution in ddY mouse pancreas at 0.2 to 0.4 uCi, iv after 60 mins post-injection by gamma counting; format: ADME, organism-based; details: in vivo, 1 h; summary of the method: as §1
[25] = test system: Heart; assay: Biodistribution in ddY mouse heart at 0.2 to 0.4 uCi, iv after 60 mins post-injection by gamma counting; format: ADME, organism-based; details: in vivo, 1 h; summary of the method: as §1
[26] = test system: Stomach; assay: Biodistribution in ddY mouse stomach assessed per organ at 0.2 to 0.4 uCi, iv after 10 mins post-injection by gamma counting; format: ADME, organism-based; details: in vivo; summary of the method: as §2
[27] = test system: Liver; assay: Biodistribution in ddY mouse liver at 0.2 to 0.4 uCi, iv after 30 mins post-injection by gamma counting; format: ADME, organism-based; details: in vivo, 0.5 h; summary of the method: as §1
[28] = test system: Blood; assay: Biodistribution in ddY mouse blood at 0.2 to 0.4 uCi, iv after 60 mins post-injection by gamma counting; format: ADME, organism-based; details: in vivo, 1 h; summary of the method: as §1
[29] = test system: Intestine; assay: Biodistribution in ddY mouse intestine at 0.2 to 0.4 uCi, iv after 10 mins post-injection by gamma counting; format: ADME, organism-based; details: in vivo; summary of the method: as §1
[30] = test system: Liver; assay: Biodistribution in ddY mouse liver at 0.2 to 0.4 uCi, iv after 10 mins post-injection by gamma counting; format: ADME, organism-based; details: in vivo; summary of the method: as §1
[31] = test system: Blood; assay: Biodistribution in ddY mouse blood at 0.2 to 0.4 uCi, iv after 30 mins post-injection by gamma counting; format: ADME, organism-based; details: in vivo, 0.5 h; summary of the method: as §1
[32] = test system: Kidney; assay: Biodistribution in ddY mouse kidney at 0.2 to 0.4 uCi, iv after 10 mins post-injection by gamma counting; format: ADME, organism-based; details: in vivo; summary of the method: as §1
[33] = test system: Stomach; assay: Biodistribution in ddY mouse stomach assessed per organ at 0.2 to 0.4 uCi, iv after 60 mins post-injection by gamma counting; format: ADME, organism-based; details: in vivo, 1 h; summary of the method: as §2
[34] = test system: Blood; assay: Biodistribution in ddY mouse blood at 0.2 to 0.4 uCi, iv after 2 mins post-injection by gamma counting; format: ADME, organism-based; details: in vivo; summary of the method: as §1
[35] = test system: Kidney; assay: Biodistribution in ddY mouse kidney at 0.2 to 0.4 uCi, iv after 2 mins post-injection by gamma counting; format: ADME, organism-based; details: in vivo; summary of the method: as §1
[36] = test system: Spleen; assay: Biodistribution in ddY mouse spleen at 0.2 to 0.4 uCi, iv after 60 mins post-injection by gamma counting; format: ADME, organism-based; details: in vivo, 1 h; summary of the method: as §1
[37] = test system: Pancreas; assay: Biodistribution in ddY mouse pancreas at 0.2 to 0.4 uCi, iv after 2 mins post-injection by gamma counting; format: ADME, organism-based; details: in vivo; summary of the method: as §1
[38] = Octanol-phosphate buffer partition coefficient, log P at pH 7.4 by gamma counting of radioactivity
[39] = species on record: Mus musculus; assay: Binding affinity to amyloid beta (1-42) in brain of transgenic 2576 mouse Alzheimer's model at 100 uM after 30 mins by thioflavin S staining-based fluorescence microscopic analysis
[40] = species on record: Mus musculus; assay: Binding affinity to amyloid beta (1-42) in normal mouse brain at 100 uM after 30 mins by thioflavin S staining-based fluorescence microscopic analysis

SMILES: OCCOCCOCCOc1ccc(-c2nnc(-c3ccc(I)cc3)o2)cc1
- Ki [1]: 258 nM

SMILES: COc1ccc(-c2nnc(-c3ccc([125I])cc3)o2)cc1
- Drug uptake [2]: 1.04 % ID/g
- Drug uptake [3]: 1.98 % ID/g
- Drug uptake [4]: 2.44 % ID/g
- Drug uptake [5]: 0.71 %ID
- Drug uptake [6]: 0.96 % ID/g
- Drug uptake [7]: 2.74 % ID/g
- Drug uptake [8]: 9.6 % ID/g
- Drug uptake [9]: 4.36 % ID/g
- Drug uptake [10]: 4.8 % ID/g
- Drug uptake [11]: 3.75 % ID/g
- Drug uptake [12]: 2.48 % ID/g
- Drug uptake [13]: 1.6 % ID/g
- Drug uptake [14]: 4.65 % ID/g
- Drug uptake [15]: 19.85 % ID/g
- Drug uptake [16]: 1.73 % ID/g
- Drug uptake [17]: 0.8 % ID/g
- Drug uptake [18]: 0.36 % ID/g
- Drug uptake [19]: 10.06 % ID/g
- Drug uptake [20]: 0.92 % ID/g
- Drug uptake [21]: 3.12 %ID
- Drug uptake [22]: 2.07 % ID/g
- Drug uptake [23]: 1.51 % ID/g
- Drug uptake [24]: 0.57 % ID/g
- Drug uptake [25]: 0.43 % ID/g
- Drug uptake [26]: 1.41 %ID
- Drug uptake [27]: 8.07 % ID/g
- Drug uptake [28]: 0.8 % ID/g
- Drug uptake [29]: 4.49 % ID/g
- Drug uptake [30]: 12.6 % ID/g
- Drug uptake [31]: 1.26 % ID/g
- Drug uptake [32]: 4.85 % ID/g
- Drug uptake [33]: 2.9 %ID
- Drug uptake [34]: 1.84 % ID/g
- Drug uptake [35]: 7.14 % ID/g
- Drug uptake [36]: 0.6 % ID/g
- Drug uptake [37]: 4.74 % ID/g

SMILES: COc1ccc(-c2nc(-c3ccc(I)cc3)no2)cc1
- logD [38]: 3.37

SMILES: OCCOCCOc1ccc(-c2nnc(-c3ccc(I)cc3)o2)cc1
- Ki [1]: 349 nM

SMILES: CN(C)c1ccc(-c2nnc(-c3ccc([125I])cc3)o2)cc1
- Drug uptake [2]: 3.16 % ID/g
- Drug uptake [3]: 4.39 % ID/g
- Drug uptake [4]: 3.56 % ID/g
- Drug uptake [5]: 1.4 %ID
- Drug uptake [6]: 2.5 % ID/g
- Drug uptake [7]: 5.93 % ID/g
- Drug uptake [8]: 15.87 % ID/g
- Drug uptake [9]: 5.71 % ID/g
- Drug uptake [10]: 3.99 % ID/g
- Drug uptake [11]: 2.98 % ID/g
- Drug uptake [12]: 3.81 % ID/g
- Drug uptake [13]: 3.51 % ID/g
- Drug uptake [14]: 10.01 % ID/g
- Drug uptake [15]: 16.22 % ID/g
- Drug uptake [16]: 3.55 % ID/g
- Drug uptake [17]: 2.63 % ID/g
- Drug uptake [18]: 1.78 % ID/g
- Drug uptake [19]: 12.58 % ID/g
- Drug uptake [20]: 2.03 % ID/g
- Drug uptake [21]: 4.79 %ID
- Drug uptake [22]: 2.28 % ID/g
- Drug uptake [23]: 4.1 % ID/g
- Drug uptake [24]: 2.14 % ID/g
- Drug uptake [25]: 1.54 % ID/g
- Drug uptake [26]: 4.73 %ID
- Drug uptake [27]: 12.64 % ID/g
- Drug uptake [28]: 2.21 % ID/g
- Drug uptake [29]: 11.34 % ID/g
- Drug uptake [30]: 19.12 % ID/g
- Drug uptake [31]: 2.53 % ID/g
- Drug uptake [32]: 7.8 % ID/g
- Drug uptake [33]: 5.5 %ID
- Drug uptake [34]: 3.28 % ID/g
- Drug uptake [35]: 9.14 % ID/g
- Drug uptake [36]: 2.05 % ID/g
- Drug uptake [37]: 5.32 % ID/g

SMILES: COc1ccc(-c2nnc(-c3ccc(I)cc3)o2)cc1
- Activity [39]: Active
- Ki [1]: 46.1 nM
- logD [38]: 2.58

SMILES: CN(C)c1ccc(-c2nc(-c3ccc(I)cc3)no2)cc1
- logD [38]: 3.22

SMILES: CN(C)c1ccc(-c2nnc(-c3ccc(I)cc3)o2)cc1
- Activity [39]: Active
- Ki [1]: 20.1 nM
- logD [38]: 2.43
- Activity [40]: inactive

SMILES: OCCOc1ccc(-c2nnc(-c3ccc(I)cc3)o2)cc1
- Ki [1]: 282 nM

SMILES: Oc1ccc(-c2nnc(-c3ccc(I)cc3)o2)cc1
- Ki [1]: 230 nM

Source: ChEMBL document CHEMBL1152521, “Synthesis and biological evaluation of radioiodinated 2,5-diphenyl-1,3,4-oxadiazoles for detecting beta-amyloid plaques in the brain” (Bioorg Med Chem, 2009)
